Reference: article PMC2865857 (Journal of molecular biology, 2010)
Where no end group is shown, it is not given here. [ ]: non-standard residue; d: D form. Lys(Me2) = CN(C)CCCC[C@H](N)C(=O)O

Key:
[1] = target: T1, human 53BP1 tandem Tudor domain (Homo sapiens, UniProt Q12888); test: Binding of peptides to the 53BP1 tandem Tudor domain by tryptophan fluorescence; details: for decrease in binding affinity relative to p53K382me2: ratio of Kd values, 25°C (Fig. 2a, b; Fig. 3e)
Summary of the method: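 Synthetic Fmoc-made peptides were HPLC-purified. Intrinsic tryptophan fluorescence was measured at 25°C on 0.5 μM protein with increasing peptide, exciting at 295 nm and recording emission at 305–405 nm over three scans. Kd came from a nonlinear quadratic binding fit, averaged over three experiments ± SD.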

[2] = target: T1, human 53BP1 tandem Tudor domain; test: other fluorescence titration

Row | Compound | decrease in binding affinity relative to p53K382me2 ([1]; tryptophan fluorescence) | also measured
1 | p53K382me2L383A: p53K382me2 peptide (377–386) with Leu383 replaced (TSRHK[Lys(Me2)]AMFK) |  | effect of residue replacement on the Kd relative to p53K382me2 (in words) ([1]; tryptophan fluorescence, 25°C (Fig. 2a)): virtually no effect
2 | p53K372me2: p53 peptide (367–377) dimethylated at Lys372 (SHLKS[Lys(Me2)]KGQST) | 22 fold | 
3 | H4K20me2 peptide (15–23) (from UniProt P62805 16-24) |  | Kd [2]: 1300 nM
4 | p53K381AK382me2: p53K382me2 peptide (377–386) with Lys381 substituted with Ala (TSRHA[Lys(Me2)]LMFK) | 11 fold | 
5 | p53H380AK382me2: p53K382me2 peptide (377–386) with His380 substituted with Ala (TSRAK[Lys(Me2)]LMFK) | 16 fold | 
6 | p53K370me2: p53 peptide (366–375) dimethylated at Lys370 (SSHL[Lys(Me2)]SKKGQ) | 22 fold | 
7 | unmodified p53 peptide: unmodified p53 peptide, residues 377–386 (TSRHKKLMFK; UniProt P04637 377-386, looked up, fragment) |  | association of 53BP1 tandem Tudor domain with peptide (in words) ([1]; Fig. 2a, measured by tryptophan fluorescence or Isothermal Titration Calorimetry): does not associate
8 | CSCC[C@H](NC(=O)[C@H](CC(C)C)NC(=O)[C@H](CCCCN(C)C)NC(=O)[C@H](CCCCN)NC(=O)[C@H](Cc1c[nH]cn1)NC(=O)[C@H](CCCNC(=N)N)NC(=O)[C@H](CO)NC(=O)[C@@H](N)[C@@H](C)O)C(=O)N[C@@H](Cc1ccccc1)C(=O)N[C@@H](CCCCN)C(=O)O [p53K382me2] |  | Kd [1]: 900 nM
